Experimental data collected from several papers.
Lines come from different studies, so protocols differ.
Target: Calcium/calmodulin-dependent protein kinase type 1 (CAMK1, Homo sapiens, UniProt Q14012)

SMILES | test | conditions | quantity | result
O=C(NS(=O)(=O)c1ccc(NCC2CCOCC2)c([N+](=O)[O-])c1)c1ccc(N2CCN(Cc3ccc(C(F)(F)F)cc3-c3ccc(Cl)cc3)CC2)cc1Oc1cnc2[nH]ccc2c1 | cell-free assay, competition with immobilised ligand | 1 µM | remaining binding | 100%
Nc1nc(NC2CCCCC2)sc1C(=O)c1ccccc1 | enzyme activity, inhibitor | 10 µM | remaining activity | 86%
CCCOc1ccc([C@@H]2[C@@H](C(=O)O)[C@H](c3ccc4c(c3)OCO4)CN2CC(=O)Nc2c(CC)cccc2CC)cc1 | cell-free assay, competition with immobilised ligand | 1 µM | remaining binding | 100%
Cc1ccc(NC(=O)c2ccc(C)c(C(F)(F)F)c2)cc1C#Cc1nn(C2CCC(O)CC2)c2ncnc(N)c12 (centres unmarked) | cell-free assay | 10 µM | remaining signal | 62%
COc1cc(-c2cn(C3CCc4ccccc4N(CC(F)(F)F)C3=O)nn2)ccc1-n1ccc(C)n1 (centres unmarked) | cell-free assay, competition with immobilised ligand | 1 µM | remaining binding | 100%
FC(F)c1nc2ccccc2n1-c1nc(N2CCOCC2)nc(N2CCOCC2)n1 | enzyme activity, inhibitor | 10 µM | remaining activity | 114%
CC(=O)N1CCC(c2ccc(C(=O)NC3=NCCN3)cc2C(F)(F)F)CC1 | cell-free assay, competition with immobilised ligand | 1 µM | remaining binding | 100%
Cc1cc(NC(=O)c2cccc3cc(-c4cccc5[nH]nc(N)c45)ccc23)ccc1F | enzyme activity, inhibitor | 0.1 µM | activity vs control | 116%
Cc1cnc(NC2CCOCC2)nc1-n1cnc(C(=O)NC(CN)c2cc(F)cc(Cl)c2)c1 (centres unmarked) | enzyme activity, inhibitor, radiometric | 1 µM | remaining activity | 88%
COc1cc2ncnc(Nc3ccc(F)c(Cl)c3)c2cc1OCCCN1CCOCC1 | cell-free assay | 0.5 µM | remaining signal | 102%
C=CC(=O)Nc1cc(Nc2nccc(Nc3cc(Cl)c(F)cc3C(C)(C)O)n2)c(OC)cc1N1CC[C@@H](N(C)C)C1 | enzyme activity, inhibitor | 1 µM | inhibition | 2%
CCN(CC)CCNC(=O)c1c(C)[nH]c(/C=C2\C(=O)Nc3ccc(F)cc32)c1C | enzyme activity, inhibitor | 0.3 µM | inhibition | 21%
CCN(CC)c1ccc(C2=NNC(=O)CC2C)cc1[N+](=O)[O-] (centres unmarked) | enzyme activity, inhibitor | 10 µM | remaining activity | 89%
Cc1sc(C(=O)NC2COC2)cc1-n1cc(NC(=O)Nc2c(F)cccc2Cl)cn1 | enzyme activity, inhibitor | 10 µM | remaining activity | 115%
Cc1cc(-n2nc(Cc3cc(F)cc(C(F)(F)F)c3)nc2C)ccc1C(N)=O | cell-free assay, competition with immobilised ligand | 1 µM | remaining binding | 90%
c1ccc(CNc2nc(N3CCOc4ccccc43)nc3c2CCCC3)cc1 | target engagement in cells, inhibitor, chemoproteomics | 20 mM | inhibition | 1.2%
O=C1NC(=O)c2cc(Nc3ccc(F)cc3)c(Nc3ccc(F)cc3)cc21 | cell-free assay | 0.5 µM | remaining signal | 104%
CC(=O)C1=C(C)N(c2cccc(C(F)(F)F)c2)C(=O)N[C@@H]1c1ccc(C#N)nc1 | cell-free assay, competition with immobilised ligand | 1 µM | remaining binding | 86.7%
COc1cc(-c2cc(-c3ccc(N4CCNCC4)cc3)cnc2C)cc(OC)c1OC | enzyme activity, inhibitor | 1 µM | inhibition | 1%
CNC(=O)c1cc(Oc2ccc(NC(=O)Nc3ccc(Cl)c(C(F)(F)F)c3)cc2)ccn1 | enzyme activity, inhibitor | 0.3 µM | inhibition | -6%
